Data taken from ChEMBL document CHEMBL3627702, “Navigating CYP1A Induction and Arylhydrocarbon Receptor Agonism in Drug Discovery. A Case History with S1P1 Agonists” (J Med Chem, 2015).

Assays:
[1] = AUC in Sprague-Dawley rat at 17 mg/kg, po QD measured on day 1; assay type: ADME, organism-based; conditions: in vivo
Summary of the method: (§1)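 Male CD rats (226−325 g), n = 3, given the compound once daily by oral gavage for 4 days. Vehicle was 1% (w/v) methylcellulose aq suspension at 3−6 mg/mL, dosed at 5 mL/kg (target 15−30 mg/kg). Tail vein blood was taken on days 1 and 4 up to 24 h postdose. Blood was diluted 1:1 with water, extracted by acetonitrile protein precipitation and analysed by LC−MS/MS against calibration standards in diluted blood.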

CYP1A2 [2] = test: Induction of CYP1A2 mRNA expression in Sprague-Dawley rat hepatic microsomes at 17 mg/kg, po QD for 4 days relative to control; assay type: ADME, organism-based, Liver; conditions: read-out: FC
[3] = AUC in Sprague-Dawley rat at 17 mg/kg, po QD measured on day 4; assay type: ADME, organism-based; conditions: in vivo; summary of the method: as §1
[4] = Lipophilicity, log D of the compound at pH 7.4; assay type: physicochemical; conditions: buffer
Rattus norvegicus [5] = test: Dose normalized AUC in Sprague-Dawley rat at 17 mg/kg, po QD measured on day 4; assay type: ADME, organism-based; conditions: in vivo; summary of the method: as §1
CYP1A1 [6] = test: Induction of CYP1A1 mRNA expression in Sprague-Dawley rat hepatic microsomes at 17 mg/kg, po QD for 4 days relative to control; assay type: ADME, organism-based, Liver; conditions: read-out: FC
Summary of the method: (§2)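 Male CD rats (226–325 g, n = 3) were dosed by oral gavage once daily for 4 days as a 1% w/v aqueous methylcellulose suspension (3–6 mg/mL, 5 mL/kg). At the end of the study, a left lateral liver lobe section was placed in RNALater and homogenised in TRIzol. RNA was purified, DNase-treated and converted to cDNA, and Cyp1a1 was read on low-density TaqMan arrays.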

[7] = Cmax in Sprague-Dawley rat at 17 mg/kg, po QD measured on day 4; assay type: ADME, organism-based; parameters: dose 17 mg/kg, route oral; conditions: in vivo; summary of the method: as §1
[8] = Cmax in Sprague-Dawley rat at 17 mg/kg, po QD measured on day 1; assay type: ADME, organism-based; parameters: dose 17 mg/kg, route oral; conditions: in vivo; summary of the method: as §1
Rattus norvegicus [9] = test: Dose normalized AUC in Sprague-Dawley rat at 17 mg/kg, po QD measured on day 1; assay type: ADME, organism-based; conditions: in vivo; summary of the method: as §1
[10] = AUC in Sprague-Dawley rat at 22 mg/kg, po QD measured on day 4; assay type: ADME, organism-based; conditions: in vivo; summary of the method: as §1
[11] = AUC in Sprague-Dawley rat at 22 mg/kg, po QD measured on day 1; assay type: ADME, organism-based; conditions: in vivo; summary of the method: as §1
CYP1A1 [12] = test: Induction of CYP1A1 mRNA expression in Sprague-Dawley rat hepatic microsomes at 22 mg/kg, po QD for 4 days relative to control; assay type: ADME, organism-based, Liver; conditions: read-out: FC; summary of the method: as §2
CYP1A2 [13] = test: Induction of CYP1A2 mRNA expression in Sprague-Dawley rat hepatic microsomes at 22 mg/kg, po QD for 4 days relative to control; assay type: ADME, organism-based, Liver; conditions: read-out: FC
[14] = Cmax in Sprague-Dawley rat at 22 mg/kg, po QD measured on day 4; assay type: ADME, organism-based; parameters: dose 22 mg/kg, route oral; conditions: in vivo; summary of the method: as §1
Rattus norvegicus [15] = test: Dose normalized AUC in Sprague-Dawley rat at 22 mg/kg, po QD measured on day 1; assay type: ADME, organism-based; conditions: in vivo; summary of the method: as §1
[16] = Dissociation constant, pKa of the compound; assay type: physicochemical
[17] = Cmax in Sprague-Dawley rat at 22 mg/kg, po QD measured on day 1; assay type: ADME, organism-based; parameters: dose 22 mg/kg, route oral; conditions: in vivo; summary of the method: as §1
Rattus norvegicus [18] = test: Dose normalized AUC in Sprague-Dawley rat at 22 mg/kg, po QD measured on day 4; assay type: ADME, organism-based; conditions: in vivo; summary of the method: as §1

SMILES	AUC [1] [ng·h/mL]	fold induction at 96 h (CYP1A2 [2])	AUC [3] [ng·h/mL]	logD [4]	AUC/dose (Rattus norvegicus [5]) [kg·min/L]	fold induction at 96 h (CYP1A1 [6])	Cmax [7] [ng/mL]	Cmax [8] [ng/mL]	AUC/dose (Rattus norvegicus [9]) [kg·min/L]	AUC [10] [ng·h/mL]	AUC [11] [ng·h/mL]	fold induction at 96 h (CYP1A1 [12])	fold induction at 96 h (CYP1A2 [13])	Cmax [14] [ng/mL]	AUC/dose (Rattus norvegicus [15]) [kg·min/L]	pKa [16]	Cmax [17] [ng/mL]	AUC/dose (Rattus norvegicus [18]) [kg·min/L]
Cc1c(-c2noc(-c3ccc(OC(C)C)c(C#N)c3)n2)cnc2c1CCN(C(CO)CO)C2	12900	2	16800	2.15	59	0.9	2170	1610	46	–	–	–	–	–	–	–	–	–
Cc1c(-c2noc(-c3cnc(OC(C)C)c(C#N)c3)n2)ccc2c1CCN(C(CO)CO)C2	–	–	–	2.84	–	–	–	–	–	28800	24300	7	3	2730	66	7.3	2100	79
